# MPTP inh = blocks calcium-induced mitochondrial swelling; isolated mouse mitochondria, Ca2+ swelling absorbance, 30 min; inhibition, % at 10 µM; actives 1.4% (n = 360,000); AID 602449;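 active means inhibition of 50% or more, scaled per plate between neutral and stimulator controls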;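 further: 0% = DMSO wells given calcium and 100% = 1 mM EGTA wells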
# MT1-MMP act inh = MT1-MMP (human) activation inhibition. P50281. HT1080 RFP-PRO-GFP cells, GFP/RFP ratio fluorescence, overnight; percent of plate control window, DMSO zero. GFP/RFP ratio change, % at 20 µM. actives 0.061% (n = 360,000);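 active means GFP/RFP ratio change of at least 30% with cell ATP level not reduced by more than half and red fluorescence within 50% of control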
#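 Assay system: HT1080 RFP-PRO-GFP cells. Benchmarks: DMSO vehicle wells and RFP-L50D-GFP reporter cell wells. Times: overnight cell settling, then overnight compound exposure, 37 °C, 5% CO2. Compound: 20 µM single dose, 1% DMSO. Read-out basis: GFP/RFP fluorescence ratio.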
# ATG4B inh = blocks human ATG4B protease cleavage of LC3 substrate. inhibition, % at 8.33 µM. Q9Y4P1. ATG4B cleavage of LC3-PLA2, NBD-HPC fluorescence, 1 h. AID 504462. actives 0.51% (n = 340,000); in the data active means inhibition above about 40%
# Target sequence (Q9Y4P1 whole entry, looked up): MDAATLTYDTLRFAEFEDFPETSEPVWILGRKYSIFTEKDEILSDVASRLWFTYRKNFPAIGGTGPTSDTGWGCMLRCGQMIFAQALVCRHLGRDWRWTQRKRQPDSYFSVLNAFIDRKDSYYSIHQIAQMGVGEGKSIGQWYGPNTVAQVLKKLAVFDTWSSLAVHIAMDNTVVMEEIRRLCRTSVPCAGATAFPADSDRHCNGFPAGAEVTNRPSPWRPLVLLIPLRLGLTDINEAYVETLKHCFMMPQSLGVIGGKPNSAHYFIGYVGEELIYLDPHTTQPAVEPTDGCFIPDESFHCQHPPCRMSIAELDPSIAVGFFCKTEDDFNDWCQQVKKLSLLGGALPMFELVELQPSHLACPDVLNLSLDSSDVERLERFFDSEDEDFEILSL
# SKN-1 block = C. elegans SKN-1 inhibition. C. elegans VP596 Pgst-4::GFP/RFP ratio, acrylamide-induced, 24 h. inhibition, % at 21.8 µM. actives 0.49% (n = 360,000). AID 624304;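 active means interference check ratio from 0.5 to 1.5 plus GFP to RFP signal ratio inhibition reaching or exceeding a fixed threshold, cut at about 30% in these data, passing the limit was not always enough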
# * marks the source's active call; other numbers are inactive results; x = no result given. Rows were chosen to be rich in hits. Some 2.3% of all compounds tested hit in one or more screens of this group.
SMILES,MPTP inh,MT1-MMP act inh,ATG4B inh,SKN-1 block
CC(=O)Oc1ccc(C(=O)NCc2ccco2)cc1,-0.9,-0.8,-8.3,-11.8
Cc1n[nH]c(=O)c2c(NC(=O)CSc3c(Cl)cccc3Cl)oc(C)c12,-1.7,0.0,-0.3,12.8
COc1ccc(CCN(C)c2ccc(S(=O)(=O)N3CCCC3)cc2[N+](=O)[O-])cc1OC,8.6,5.0,-14.7,-0.4
COc1cc(/C=N/N2C(=O)CSC2=S)cc(Br)c1O,7.7,-43.4,13.3,43.4*
Brc1cccc(OCCSc2ncccn2)c1,-0.9,-2.8,2.3,50.0*
O=C(NCc1cccs1)C1CCCN(C(=O)Nc2ccccc2)C1 (stereo not drawn),-1.7,2.3,-5.7,3.3
Cc1ccc(NCC(=O)Nc2cccc(F)c2)cc1S(=O)(=O)N1CCCCCC1,5.1,-5.1,0.4,11.4
Cc1cc(C)cc(NC(=O)C(Sc2ncnc3ccccc23)c2ccccc2)c1 (stereo not drawn),2.4,2.7,-7.5,4.6
S=C(NCc1ccncc1)Nc1ccccc1,-0.6,3.7,-0.7,-6.5
CS(=O)(=O)N(Cc1ccc(Cl)cc1)c1ccc(C(=O)N2CCN(c3ccccc3)CC2)cc1,6.3,-0.1,8.6,12.2
CCN(CC)Cc1ccc(NC(=O)c2sc3cc(Cl)ccc3c2Cl)cc1,-1.7,-2.0,-8.7,51.4*
Cc1ccc(/C=C/C(=O)N2CCc3ccccc32)o1,2.7,-3.0,-1.5,-1.3
CCCCN1C(=N)N([C@@H](CCC)CN2CCC[C@H]2CN2C(N)=NC[C@H]2C(C)C)C[C@H]1[C@H](C)CC,-1.4,3.1,1.9,-14.6
Cc1cc(Oc2ccccc2F)nc(NCc2ccccc2)n1,1.3,-2.4,15.3,-17.9
O=C(O)CCNc1cc2ccccc2cc1C(=O)O,-2.2,-3.1,-2.0,36.5*
Fc1ccccc1NC(=S)NN(Cc1ccccc1)c1ccccc1,-0.3,-1.7,-8.9,39.4*
NC(=O)c1cc(N)ccc1N1CCCC1,-2.3,7.5,-2.6,60.2*
Clc1nssc1=Nc1ccc(Br)cc1,7.6,0.9,-0.4,94.2*
CCn1c(NCc2ccc(N(C)C)cc2)nc2ccccc21,0.2,1.1,-6.3,-1.8
c1ccc(-c2noc(CSc3nc4ccccc4o3)n2)cc1,3.7,-2.0,12.1,43.8*
Clc1ccc(OCCCCSc2ncccn2)cc1,-0.3,1.8,-6.1,91.4*
CN1CCc2c(sc3c2C(=O)NC(c2ccccc2)N3)C1 (stereo not drawn),0.2,-12.2,-9.4,47.0*
Cc1c(C)n(C)c2ccc(C(=O)NCCCN(C)C3CCCCC3)cc12,-0.8,6.6,2.1,37.8*
Cc1c(C(=O)N(C)c2ccc(Cl)cc2)cnn1-c1ccccc1,-1.5,0.6,3.1,38.0*
O=C1c2ccccc2C(=O)N1CCc1nc(-c2ccc(Cl)cc2)no1,1.6,1.1,9.9,47.8*
SMILES,MPTP inh,MT1-MMP act inh,ATG4B inh,SKN-1 block
CCc1ccc(C2C(C#N)=C(N)N(N(C)C)C3=C2C(=O)CCC3)cc1 (stereo not drawn),2.5,-0.4,-9.7,36.2*
c1ccc(-c2csc(-c3cccnc3)n2)cc1,-0.2,-0.6,-6.4,41.6*
Cc1cc2ccccc2n1CCNC(=O)C(C)C,3.5,26.5,-12.7,52.5*
N/C(=N\OC(=O)c1cccc(Cl)c1)c1ccncc1,0.1,1.0,-6.2,19.5
COC(=O)c1cn(NC(=O)C2COc3ccccc3O2)c(=O)c2ccccc12 (stereo not drawn),-0.4,x,-9.6,36.1*
N#Cc1cc2c(nc1SCC(=O)Nc1sc3c(c1C#N)CCC3)CCC2,0.4,-44.5,-6.3,10.6
COC(=O)C1=C(C)N(Cc2ccccc2)C(=NCc2ccc(OC)cc2)N[C@H]1c1cccc(F)c1,0.1,-5.7,-5.8,7.6
Cc1cc(Oc2ccccc2)nc(SCC(=O)Nc2ccccc2)n1,10.3,3.3,4.2,-2.9
Nc1ccc2nc(-c3ccccc3)sc2c1,-0.6,-6.3,5.8,81.8*
Cn1c(=O)n(C)c2cc(/C=C(/C#N)C(=O)NCc3ccco3)ccc21,-1.9,3.0,-1.8,97.5*
Fc1ccc(NC(=S)NN=Cc2ccccc2Cl)cc1,2.0,0.7,0.1,-6.0
O=C(COC(=O)CCNS(=O)(=O)c1ccccc1)Nc1ccc(OC(F)F)cc1,0.0,-1.9,0.8,45.1*
Clc1cccc(CSc2ncn(-c3ccccc3)n2)c1,5.4,-1.4,11.9,49.2*
O=C(NCCCl)Nc1cc([N+](=O)[O-])ccc1Cl,1.4,-2.3,-5.2,-0.3
Cc1cc(C)c(NC(=O)CS(=O)CC(=O)Nc2ccc(N3CCOCC3)cc2)c(C)c1 (stereo not drawn),1.2,-2.8,-5.3,35.1*
Cc1cc([N+](=O)[O-])ccc1NCc1ccc2ccccc2c1,10.9,0.8,2.9,15.3
CCN(CC(=O)Nc1c(F)cccc1F)C(=O)CSCc1ccc(C)cc1,1.1,-2.4,x,5.9
C/C(C/C(C)=C1/SC(=S)NC1=O)=C1\SC(=S)NC1=O,-1.4,-19.9,67.6*,-6.6
c1ccc(Cn2nnc3c(NCCN4CCOCC4)ncnc32)cc1,0.8,1.6,4.4,43.8*
CC1CCC(C(C)C)C(OC(=O)COC(=O)c2ccc(N)cc2)C1 (stereo not drawn),1.0,1.9,9.6,11.3
N/C(=N\OC(=O)COc1ccc2ccccc2c1)c1ccncc1,-1.2,0.5,-8.0,39.1*
O=C(NCCN1CCN(Cc2ccccc2)CC1)c1ccc(CS(=O)(=O)c2c(Cl)cccc2Cl)o1,-0.9,1.4,x,3.6
c1ccc(-c2nc(-c3cccnc3)cs2)cc1,-0.5,-0.1,-2.1,22.4
C(=C\c1ccco1)/C1=NN(c2ccccc2)C(c2ccco2)C1 (stereo not drawn),6.1,-49.4,10.8,12.6
CCc1nc2c(OCCC3CCCCC3)cccn2c1N(C)C(=O)c1ccccc1F,-0.1,-9.7,x,2.2
SMILES,MPTP inh,MT1-MMP act inh,ATG4B inh,SKN-1 block
c1ccc(-c2csc(NC3CCCCC3)n2)cc1,0.3,-3.7,15.3,10.9
CC(OC(=O)/C(C#N)=C/c1ccc(N(C)C)cc1)C(=O)N(C)c1ccccc1 (stereo not drawn),0.9,-50.3,10.2,46.3*
Cc1ccc(NC(=S)NC(=O)C2CC2)c(C)c1,-1.9,-0.4,-1.6,45.4*
CCOc1ccc2[nH]c(=O)c(CN(CCCN3CCOCC3)Cc3nnnn3Cc3ccc(OC)cc3)cc2c1,-1.4,-6.4,-17.2,4.3
COc1ccc2cc1Oc1ccc(cc1)C[C@H]1c3c(cc4c(c3Oc3cc5c(cc3OC)CCN(C)[C@@H]5C2)OCO4)CCN1C,32.6,-6.2,-9.6,4.2
O=C(NCc1ccco1)/C(=C/c1cccnc1)NC(=O)c1ccco1,-0.6,0.3,-5.8,-9.4
c1ccc(OCCSc2nc3ccccc3o2)cc1,0.7,2.3,-7.0,38.6*

# Screens deposited in PubChem BioAssay by Sanford-Burnham Center for Chemical Genomics.
